Results reported in ChEMBL document CHEMBL3853309, “Lovastatin Analogues from the Soil-Derived Fungus Aspergillus sclerotiorum PSU-RSPG178” (J Nat Prod, 2016).
Active and inactive are the calls of the source. The calls are words filed in the database; no cut-off is given here.

Columns and labels:
[1] = molecular target: T1, 3-hydroxy-3-methylglutaryl-coenzyme A reductase (Homo sapiens) (UniProt P04035); details: 1 uM
T1 sequence (whole entry): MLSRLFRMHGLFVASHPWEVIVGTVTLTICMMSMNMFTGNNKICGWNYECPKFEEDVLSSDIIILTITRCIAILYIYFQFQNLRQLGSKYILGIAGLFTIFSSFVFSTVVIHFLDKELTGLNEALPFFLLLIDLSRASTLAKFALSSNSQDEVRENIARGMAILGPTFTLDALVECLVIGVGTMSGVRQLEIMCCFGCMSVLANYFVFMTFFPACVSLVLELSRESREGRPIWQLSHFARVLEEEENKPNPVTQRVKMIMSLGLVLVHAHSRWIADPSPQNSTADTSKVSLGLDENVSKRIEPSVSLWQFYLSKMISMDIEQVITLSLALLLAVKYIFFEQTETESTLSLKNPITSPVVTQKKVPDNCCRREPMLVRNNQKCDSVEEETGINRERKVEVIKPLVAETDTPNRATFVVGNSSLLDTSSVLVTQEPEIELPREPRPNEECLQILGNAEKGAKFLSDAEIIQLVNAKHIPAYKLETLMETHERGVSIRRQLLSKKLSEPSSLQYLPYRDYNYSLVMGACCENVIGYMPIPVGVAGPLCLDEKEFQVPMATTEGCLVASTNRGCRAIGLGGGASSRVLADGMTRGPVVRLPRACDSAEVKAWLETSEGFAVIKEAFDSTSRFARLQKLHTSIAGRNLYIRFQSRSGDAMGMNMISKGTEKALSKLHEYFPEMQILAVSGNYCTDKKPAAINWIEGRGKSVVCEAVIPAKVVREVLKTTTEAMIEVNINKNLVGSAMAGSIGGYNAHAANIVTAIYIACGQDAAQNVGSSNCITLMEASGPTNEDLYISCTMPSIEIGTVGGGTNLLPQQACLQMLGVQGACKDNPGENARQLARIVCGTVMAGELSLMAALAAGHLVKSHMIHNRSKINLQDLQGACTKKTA

[2] = Cytotoxicity against human KB cells by resazurin microplate assay; assay type: functional, cell-based
How it was run: (§1)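 KB and MCF-7 cells assayed by resazurin microplate method; positive controls ellipticine and doxorubicin for KB, doxorubicin and tamoxifen for MCF-7.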

[3] = molecular target: T1, 3-hydroxy-3-methylglutaryl-coenzyme A reductase (Homo sapiens); assay: Inhibition of human HMGR catalytic domain at 200 uM using HMG-CoA as substrate measured every 20 secs for 10 mins relative to control
How it was run: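 Sigma HMG-CoA reductase kit, modified: 1× assay buffer, NADPH, HMG-CoA (800 μM final), test compound at 200 μM final; reaction started by adding human HMGR catalytic domain (0.6 μM final) at 37 °C. NADPH oxidation followed at 340 nm for 10 min, 20 s intervals.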

[4] = Cytotoxicity against African green monkey Vero cells; assay type: toxicity, cell-based; details: African green monkey (Chlorocebus sabaeus)
How it was run: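 Vero (African green monkey kidney fibroblast) cells tested in triplicate by the Hunt et al. method; ellipticine positive control.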

[5] = Cytotoxicity against human MCF7 cells by resazurin microplate assay; assay type: functional, cell-based
How it was run: as §1

[6] = molecular target: T1, 3-hydroxy-3-methylglutaryl-coenzyme A reductase (Homo sapiens); assay: Binding affinity to human HMGR catalytic domain at 50 uM in presence of 800 to 3200 uM HMG-CoA as substrate measured every 20 secs for 10 mins
How it was run: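 Direct-interaction test: compound at 50 μM with HMG-CoA at 800, 1600 and 3200 μM, plus NADPH and human HMGR catalytic domain at 37 °C. Activity read at 340 nm for 10 min at 20 s intervals, reported as percent inhibition versus untreated control; n = 3.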

[7] = molecular target: T2, 3-hydroxy-3-methylglutaryl-coenzyme A reductase (Homo sapiens, UniProt P04035); assay: Inhibition of human HMGR catalytic domain using 800 uM HMG-CoA as substrate measured every 20 secs for 10 mins
T2 sequence (P04035 whole entry): T1 sequence (whole entry)
How it was run: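 Dose-response format of the kit assay: 1× buffer, NADPH, 800 μM HMG-CoA, graded compound concentrations, human HMGR catalytic domain 0.6 μM final added to start at 37 °C.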

Plasmodium falciparum = assay: Antimalarial activity against multi-drug-resistant Plasmodium falciparum K1 by microculture radioisotope technique; assay type: functional
How it was run: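 Parasite: P. falciparum K1 (multidrug-resistant). Growth inhibition read by a microculture radioisotope method adapted from a published protocol. Dihydroartemisinine and mefloquine served as reference standards.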

Row | inhibition [3] [%] | Compound | IC50 [2] [µM] | IC50 [4] [µM] | IC50 [5] [µM] | further results
1 | – | CC[C@H](C)C(=O)O[C@H]1C[C@H](O)C=C2C=C[C@H](C)[C@H](CC[C@@H](O)C[C@@H](O)CC(=O)O)[C@H]21 | – | – | – | inhibition [1]: 90.4%
2 | 17.2 | CC[C@H](C)C(=O)O[C@H]1C[C@@H](C)C[C@@H]2C=C[C@H](C)[C@H](CC[C@@H]3CC=CC(=O)O3)[C@@H]12 | 15.2 | 14.5 | – | –
3 | 20.4 | CC[C@H](C)C(=O)O[C@H]1C[C@@H](C)[C@H](OC(C)=O)C2=C[C@@H](OC(C)=O)[C@H](C)[C@H](CC[C@@H]3CC=CC(=O)O3)[C@H]21 | 19.8 | 8.4 | 74.7 | –
4 | – | CC/C(=C(\c1ccccc1)c1ccc(OCCN(C)C)cc1)c1ccccc1 [TAMOXIFEN] | – | – | 6.99 | –
5 | 50 | CC[C@H](C)C(=O)O[C@H]1C[C@@H](C)[C@H](O)C2=C[C@@H](O)[C@H](C)[C@H](CC[C@@H]3CC=CC(=O)O3)[C@H]21 | 31.6 | 40 | – | Activity [6]: Active; IC50 [7]: 387 µM
6 | – | O[C@@H](c1cc(C(F)(F)F)nc2c(C(F)(F)F)cccc12)[C@H]1CCCCN1 [(S,R)-MEFLOQUINE] | – | – | – | IC50 (Plasmodium falciparum): 0.0269 µM
7 | 42 | CC[C@H](C)C(=O)O[C@H]1C[C@@H](C)C=C2C=C[C@H](C)[C@H](CC[C@@H]3C[C@@H](O)CC(=O)O3)[C@H]21 [LOVASTATIN] | 15.6 | 2.2 | – | Activity [6]: Active
8 | – | Cc1c2ccncc2c(C)c2c1[nH]c1ccccc12 [ELLIPTECINE] | 2.03 | 1 | – | –
9 | – | C[C@H]1[C@@H](O)O[C@@H]2O[C@@]3(C)CC[C@H]4[C@H](C)CC[C@@H]1[C@@]24OO3 [ARTENIMOL] | – | – | – | IC50 (Plasmodium falciparum): 0.0023 µM
10 | – | COc1cccc2c1C(=O)c1c(O)c3c(c(O)c1C2=O)C[C@@](O)(C(=O)CO)C[C@@H]3O[C@H]1C[C@H](N)[C@H](O)[C@H](C)O1 [DOXORUBICIN] | – | – | 6.75 | –

Row | Compound | inhibition [3] [%] | IC50 [2] [µM] | IC50 [4] [µM] | IC50 [5] [µM] | further results
11 | CC[C@H](C)C(=O)O[C@H]1C[C@@H](C)C=C2C=C[C@H](C)[C@H](CC[C@@H]3CC=CC(=O)O3)[C@H]21 | 8.4 | 20.1 | 8.1 | 57.3 | –
